# In ChEMBL document CHEMBL1149106, “Design, synthesis, and evaluation of aza-peptide epoxides as selective and potent inhibitors of caspases-1, -3, -6, and -8” (J Med Chem, 2004):
# The source made the active and inactive calls. No cut-off for these calls is given here.
# Experiments:
# Caspase-3 (Homo sapiens) [1] = target: T1, Caspase-3 (Homo sapiens) (UniProt P42574); assay: Second-order inhibition rate of caspase-3 was determined by progress curve method
# T1 sequence (whole entry): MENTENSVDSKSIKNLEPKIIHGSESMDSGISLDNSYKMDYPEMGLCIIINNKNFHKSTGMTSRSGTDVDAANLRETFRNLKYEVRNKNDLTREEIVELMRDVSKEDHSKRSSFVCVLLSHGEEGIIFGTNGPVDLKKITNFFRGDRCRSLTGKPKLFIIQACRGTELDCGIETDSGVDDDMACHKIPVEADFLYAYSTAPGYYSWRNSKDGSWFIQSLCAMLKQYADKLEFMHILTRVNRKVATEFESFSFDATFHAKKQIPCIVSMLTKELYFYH
# Method in brief: (§1)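 Caspases-3, -6 and -8 were assayed in 50 mM HEPES, 100 mM NaCl, 0.1% (w/v) CHAPS, 10% (w/v) sucrose and 10 mM DTT, pH 7.4. Substrate: Cbz-DEVD-AFC or Cbz-DEVD-AMC.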
# Caspase-6 (Homo sapiens) [2] = target: T2, Caspase-6 (Homo sapiens) (UniProt P55212); assay: Second-order inhibition rate of caspase-6 was determined by progress curve method; method in brief: as §1
# T2 sequence (whole entry): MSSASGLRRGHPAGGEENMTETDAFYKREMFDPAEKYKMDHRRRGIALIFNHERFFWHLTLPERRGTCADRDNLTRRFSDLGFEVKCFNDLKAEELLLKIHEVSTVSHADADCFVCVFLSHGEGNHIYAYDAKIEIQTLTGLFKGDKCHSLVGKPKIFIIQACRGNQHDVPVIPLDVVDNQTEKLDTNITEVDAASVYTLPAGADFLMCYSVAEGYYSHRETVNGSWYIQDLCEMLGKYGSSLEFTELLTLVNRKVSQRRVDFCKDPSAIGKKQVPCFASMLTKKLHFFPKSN
# Caspase-8 (Homo sapiens) [3] = target: Caspase-8 (Homo sapiens) (UniProt Q14790); assay: Second-order inhibition rate of caspase-8 was determined by progress curve method; method in brief: as §1
# Caspase-1 (Homo sapiens) = target: T3, Caspase-1 (Homo sapiens) (UniProt P29466); assay: Second-order inhibition rate of caspase-1 was determined by progress curve method
# T3 sequence (whole entry): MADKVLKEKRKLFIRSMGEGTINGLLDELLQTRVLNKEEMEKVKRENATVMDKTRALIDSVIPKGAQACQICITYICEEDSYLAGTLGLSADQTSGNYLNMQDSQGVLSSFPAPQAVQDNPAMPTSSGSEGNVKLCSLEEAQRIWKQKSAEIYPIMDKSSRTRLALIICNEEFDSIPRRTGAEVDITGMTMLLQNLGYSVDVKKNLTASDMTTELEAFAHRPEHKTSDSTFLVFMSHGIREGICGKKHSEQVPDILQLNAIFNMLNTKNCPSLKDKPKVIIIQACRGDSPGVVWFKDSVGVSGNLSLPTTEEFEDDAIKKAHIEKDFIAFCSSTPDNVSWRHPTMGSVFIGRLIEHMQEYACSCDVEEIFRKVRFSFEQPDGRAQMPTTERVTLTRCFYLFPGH
# Method in brief: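 Caspase-1 assay buffer: 100 mM HEPES, 0.5 mM EDTA, 20% (v/v) glycerol, 5 mM DTT, pH 7.5. Substrate: Ac-YVAD-AMC.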
# Caspase-3 (Homo sapiens) [4] = target: T1, Caspase-3 (Homo sapiens); assay: Second-order inhibition rate of caspase-3 was determined by progress curve method; No inhibition; method in brief: as §1
# Caspase-6 (Homo sapiens) [5] = target: T2, Caspase-6 (Homo sapiens); assay: Second-order inhibition rate of caspase-6 was determined by progress curve method; No inhibition; method in brief: as §1
# Caspase-8 (Homo sapiens) [6] = target: Caspase-8 (Homo sapiens) (UniProt Q14790); assay: Second-order inhibition rate of caspase-8 was determined by progress curve method; No inhibition; method in brief: as §1
# Sequence of Caspase-8 (Homo sapiens) (Q14790 217-374 limits assumed): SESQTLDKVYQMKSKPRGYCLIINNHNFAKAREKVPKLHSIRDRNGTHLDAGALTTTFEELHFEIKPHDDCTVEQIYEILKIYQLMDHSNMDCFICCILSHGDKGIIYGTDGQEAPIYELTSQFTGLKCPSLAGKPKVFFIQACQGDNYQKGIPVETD
# Sequence of Caspase-8 (Homo sapiens) (Q14790 385-479 limits assumed): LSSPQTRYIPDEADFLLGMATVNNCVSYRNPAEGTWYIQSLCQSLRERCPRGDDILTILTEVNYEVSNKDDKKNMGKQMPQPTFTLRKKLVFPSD
k2 (Caspase-3 (Homo sapiens) [1]) [M⁻¹ s⁻¹],k2 (Caspase-6 (Homo sapiens) [2]) [M⁻¹ s⁻¹],k2 (Caspase-8 (Homo sapiens) [3]) [M⁻¹ s⁻¹],k2 (Caspase-1 (Homo sapiens)) [M⁻¹ s⁻¹],k2 (Caspase-3 (Homo sapiens) [4]),k2 (Caspase-6 (Homo sapiens) [5]),k2 (Caspase-8 (Homo sapiens) [6]),Structure (SMILES)
3650,350,1260,–,–,–,–,CCOC(=O)[C@H]1O[C@@H]1C(=O)N(CC(=O)O)NC(=O)[C@@H](NC(=O)OCc1ccccc1)C(C)C
27300,3130,72700,41100,–,–,–,CC(C)[C@H](NC(=O)[C@H](CCC(=O)O)NC(=O)OCc1ccccc1)C(=O)NN(CC(=O)O)C(=O)[C@H]1O[C@@H]1C(=O)NCCc1ccccc1
1110,90,370,–,–,–,–,CC(C)[C@H](NC(=O)OCc1ccccc1)C(=O)NN(CC(=O)O)C(=O)[C@H]1O[C@@H]1C(=O)O
3110,45400,4560,13000,–,–,–,CC[C@H](C)[C@H](NC(=O)OCc1ccccc1)C(=O)N[C@@H](CCC(=O)O)C(=O)N[C@H](C(=O)NN(CC(=O)O)C(=O)[C@@H]1O[C@H]1C(=O)OCc1ccccc1)[C@@H](C)O
–,15,185,1860,inactive,–,–,CC(C)[C@H](NC(=O)CCc1ccccc1)C(=O)N[C@@H](C)C(=O)NN(CC(=O)O)C(=O)[C@@H]1O[C@H]1C(=O)OCc1ccccc1
510,63,4090,12200,–,–,–,CC(C)[C@H](NC(=O)CCc1ccccc1)C(=O)N[C@@H](C)C(=O)NN(CC(=O)O)C(=O)[C@H]1O[C@@H]1C(=O)NCC(O)c1ccccc1 (some centres undefined)
–,–,–,1630,inactive,inactive,inactive,CC(C)[C@H](NC(=O)CCc1ccccc1)C(=O)N[C@@H](C)C(=O)NN(CC(=O)O)C(=O)[C@@H]1O[C@H]1C(=O)NCc1ccccc1
2110,240,3780,56600,–,–,–,CC(C)[C@H](NC(=O)CCc1ccccc1)C(=O)N[C@@H](C)C(=O)NN(CC(=O)O)C(=O)[C@H]1O[C@@H]1C(=O)OCCc1ccccc1
2550,10000,53300,–,–,–,–,CC(C)C[C@H](NC(=O)OCc1ccccc1)C(=O)NC(CCC(=O)O)C(=O)N[C@H](C(=O)NN(CC(=O)O)C(=O)[C@H]1O[C@@H]1C(=O)NCCc1ccccc1)[C@@H](C)O (some centres undefined)
722000,6140,29600,9250,–,–,–,CC(C)[C@H](NC(=O)C(CCC(=O)O)NC(=O)[C@H](CC(=O)O)NC(=O)OCc1ccccc1)C(=O)NN(CC(=O)O)C(=O)[C@H]1O[C@@H]1C(=O)N[C@@H](Cc1ccccc1)C(N)=O (some centres undefined)
470,25,–,1040,–,–,–,CC(C)[C@H](NC(=O)[C@H](CCC(=O)O)NC(=O)OCc1ccccc1)C(=O)NN(CC(=O)O)C(=O)[C@@H]1O[C@H]1C(=O)N[C@@H](Cc1ccccc1)C(N)=O
1910,142,6050,–,–,–,–,CCNC(=O)[C@H]1O[C@@H]1C(=O)N(CC(=O)O)NC(=O)[C@H](C)NC(=O)[C@@H](NC(=O)CCc1ccccc1)C(C)C
310,44,180,–,–,–,–,CC(C)[C@H](NC(=O)OCc1ccccc1)C(=O)NN(CC(=O)O)C(=O)[C@H]1O[C@@H]1CCc1ccccc1
3520,10300,72700,43500,–,–,–,CC(C)C[C@H](NC(=O)OCc1ccccc1)C(=O)NC(CCC(=O)O)C(=O)N[C@H](C(=O)NN(CC(=O)O)C(=O)[C@H]1O[C@@H]1C(=O)OCc1ccccc1)[C@@H](C)O (some centres undefined)
3050,38200,56000,–,–,–,–,CC[C@H](C)[C@H](NC(=O)OCc1ccccc1)C(=O)N[C@@H](CCC(=O)O)C(=O)N[C@H](C(=O)NN(CC(=O)O)C(=O)[C@@H]1O[C@H]1C(=O)N[C@@H](C)C(=O)NCc1ccccc1)[C@@H](C)O
145,–,–,–,–,inactive,inactive,CC(C)[C@H](NC(=O)OCc1ccccc1)C(=O)NN(CC(=O)O)C(=O)[C@H]1O[C@@H]1c1ccc(Cl)cc1

k2 (Caspase-3 (Homo sapiens) [1]) [M⁻¹ s⁻¹],k2 (Caspase-6 (Homo sapiens) [2]) [M⁻¹ s⁻¹],k2 (Caspase-8 (Homo sapiens) [3]) [M⁻¹ s⁻¹],k2 (Caspase-1 (Homo sapiens)) [M⁻¹ s⁻¹],k2 (Caspase-3 (Homo sapiens) [4]),k2 (Caspase-6 (Homo sapiens) [5]),k2 (Caspase-8 (Homo sapiens) [6]),Structure (SMILES)
1.91e+06,12700,188000,54700,–,–,–,CC(C)[C@H](NC(=O)C(CCC(=O)O)NC(=O)[C@H](CC(=O)O)NC(=O)OCc1ccccc1)C(=O)NN(CC(=O)O)C(=O)[C@H]1O[C@@H]1C(=O)OCc1ccccc1 (some centres undefined)
420,71,315,26100,–,–,–,CC(C)C[C@H](NC(=O)[C@H]1O[C@@H]1C(=O)N(CC(=O)O)NC(=O)[C@H](C)NC(=O)[C@@H](NC(=O)CCc1ccccc1)C(C)C)C(N)=O
1.09e+06,6000,84400,25400,–,–,–,CC(C)[C@H](NC(=O)C(CCC(=O)O)NC(=O)[C@H](CC(=O)O)NC(=O)OCc1ccccc1)C(=O)NN(CC(=O)O)C(=O)[C@H]1O[C@@H]1C(=O)NCc1ccccc1 (some centres undefined)
1110,130,10100,17100,–,–,–,CC(C)[C@H](NC(=O)CCc1ccccc1)C(=O)N[C@@H](C)C(=O)NN(CC(=O)O)C(=O)[C@H]1O[C@@H]1C(=O)NCCc1ccccc1
260,25,140,13400,–,–,–,CC(C)[C@H](NC(=O)CCc1ccccc1)C(=O)N[C@@H](C)C(=O)NN(CC(=O)O)C(=O)[C@H]1O[C@@H]1C(=O)N[C@@H](C)C(=O)NCc1ccccc1
6500,60100,6500,18100,–,–,–,CC[C@H](C)[C@H](NC(=O)OCc1ccccc1)C(=O)N[C@@H](CCC(=O)O)C(=O)N[C@H](C(=O)NN(CC(=O)O)C(=O)[C@@H]1O[C@H]1C(=O)NCc1ccccc1)[C@@H](C)O
–,–,–,330,inactive,inactive,inactive,CC(C)[C@H](NC(=O)CCc1ccccc1)C(=O)N[C@@H](C)C(=O)NN(CC(=O)O)C(=O)[C@@H]1O[C@H]1C(=O)N[C@@H](Cc1ccccc1)C(N)=O
87,11,125,3250,–,–,–,CC(C)[C@H](NC(=O)CCc1ccccc1)C(=O)N[C@@H](C)C(=O)NN(CC(=O)O)C(=O)[C@H]1O[C@@H]1C(=O)N[C@@H](Cc1ccc(O)cc1)C(N)=O
–,–,–,950,inactive,inactive,inactive,CC(C)[C@H](NC(=O)CCc1ccccc1)C(=O)N[C@@H](C)C(=O)NN(CC(=O)O)C(=O)[C@@H]1O[C@H]1C(=O)NCCc1ccccc1
2630,34000,8800,13300,–,–,–,CCOC(=O)[C@@H]1O[C@H]1C(=O)N(CC(=O)O)NC(=O)[C@@H](NC(=O)[C@H](CCC(=O)O)NC(=O)[C@@H](NC(=O)OCc1ccccc1)[C@@H](C)CC)[C@@H](C)O
625,65,390,32700,–,–,–,CC(C)[C@H](NC(=O)CCc1ccccc1)C(=O)N[C@@H](C)C(=O)NN(CC(=O)O)C(=O)[C@H]1O[C@@H]1C(=O)N[C@@H](Cc1ccccc1)C(N)=O
–,–,–,400,inactive,inactive,inactive,CC(C)[C@H](NC(=O)CCc1ccccc1)C(=O)N[C@@H](C)C(=O)NN(CC(=O)O)C(=O)[C@@H]1O[C@H]1C(=O)NCC(O)c1ccccc1 (some centres undefined)
–,–,–,6290,inactive,inactive,inactive,CCOC(=O)[C@@H]1O[C@H]1C(=O)N(CC(=O)O)NC(=O)[C@H](C)NC(=O)[C@@H](NC(=O)CCc1ccccc1)C(C)C
1280,6660,44800,–,–,–,–,CC(C)C[C@H](NC(=O)OCc1ccccc1)C(=O)NC(CCC(=O)O)C(=O)N[C@H](C(=O)NN(CC(=O)O)C(=O)[C@H]1O[C@@H]1C(=O)N[C@@H](C)C(=O)NCc1ccccc1)[C@@H](C)O (some centres undefined)
1610,155,9360,65900,–,–,–,CC(C)[C@H](NC(=O)CCc1ccccc1)C(=O)N[C@@H](C)C(=O)NN(CC(=O)O)C(=O)[C@H]1O[C@@H]1C(=O)NCc1ccccc1
9500,86200,58500,45800,–,–,–,CC[C@H](C)[C@H](NC(=O)OCc1ccccc1)C(=O)N[C@@H](CCC(=O)O)C(=O)N[C@H](C(=O)NN(CC(=O)O)C(=O)[C@H]1O[C@@H]1C(=O)OCc1ccccc1)[C@@H](C)O
